Hits are enriched below; roughly 1.9% of the tested compounds scored in any of these assays.
CHRM4 antagonist – human M4 muscarinic receptor antagonists, primary screen, CHO cells, Fluo-8 calcium fluorescence | CHO-hM4 cells, ACh EC80 | inhibition, % at 3 µM | 360,000 compounds, 0.73% hits | AID 624125, 2012;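 active = inhibition above its plate's cutoff, the mean inhibition of sample wells plus 3 SD, cut at about 27% in these data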;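 also: 0% = acetylcholine EC80 with DMSO and 100% = DMSO without agonist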
Target sequence (P08173 whole entry, looked up): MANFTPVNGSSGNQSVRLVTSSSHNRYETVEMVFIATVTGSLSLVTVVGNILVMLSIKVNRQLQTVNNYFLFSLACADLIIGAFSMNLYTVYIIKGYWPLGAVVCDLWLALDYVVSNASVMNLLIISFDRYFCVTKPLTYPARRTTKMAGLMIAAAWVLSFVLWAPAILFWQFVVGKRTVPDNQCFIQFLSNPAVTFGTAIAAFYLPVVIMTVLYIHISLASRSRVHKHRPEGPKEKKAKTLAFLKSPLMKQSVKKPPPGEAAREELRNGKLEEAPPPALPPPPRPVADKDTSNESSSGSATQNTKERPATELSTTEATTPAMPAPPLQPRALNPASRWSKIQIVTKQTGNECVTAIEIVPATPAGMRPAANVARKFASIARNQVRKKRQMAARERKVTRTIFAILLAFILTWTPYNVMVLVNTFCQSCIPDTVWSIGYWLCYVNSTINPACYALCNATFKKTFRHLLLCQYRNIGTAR
M5 antag – human M5 muscarinic receptor antagonists, primary screen, CHO cells, Fluo-8 calcium fluorescence. Muscarinic acetylcholine receptor M5 (Homo sapiens), P08912. CHO-hM5 cells, ACh EC80. inhibition, % at 3 µM. 360,000 compounds, 0.59% hits;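 active = inhibition above a per-plate cutoff, the mean of that plate's test compounds plus 3 SD, cut at about 27% in these data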;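 also: 0% = acetylcholine EC80 with DMSO and 100% = DMSO without agonist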
M5 ag – human M5 muscarinic receptor agonists, primary screen, CHO-K1 cells, Fluo-8 calcium fluorescence. 360,000 compounds, 0.19% hits. CHO-K1 hM5 cells; 0% DMSO wells, 100% maximal acetylcholine response. activation, % at 3 µM;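 active = activation above the run's mean over test compounds plus 3 SD, cut at about 23% in these data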;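 also: signal is peak over basal fluorescence ratio across the kinetic read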
CHRM4 PAM – human M4 muscarinic receptor positive allosteric modulators, primary screen, CHO-K1 cells, Fluo-8 calcium fluorescence | Muscarinic acetylcholine receptor M4 (Homo sapiens), P08173 | CHO-K1 hM4/Gqi5, ACh EC20; 0% = ACh EC20, 100% = maximal ACh | activation, % at 3 µM | 360,000 compounds, 0.4% hits;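 active = activation above its plate's cutoff, the mean activation of sample wells plus 3 SD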
M5 PAM – human M5 muscarinic receptor positive allosteric modulators, primary screen, CHO-K1 cells, Fluo-8 calcium fluorescence; Muscarinic acetylcholine receptor M5 (Homo sapiens), P08912; CHO-K1 hM5, ACh EC20 PAM; 0% = ACh EC20, 100% = ACh EC100; activation, % at 3 µM; 360,000 compounds, 0.3% hits; AID 624038, 2012;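 active = activation above the run cutoff, the mean activation of all test compounds plus 3 SD, cut at about 18% in these data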
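System: CHO-K1 hM5 cells. Reagent: acetylcholine, EC20 level. Compound dosing: single dose, 3 µM nominal final test concentration. Timing: Post-acetylcholine fluorescence recording 140 s. Detection: Fluo-8 calcium fluorescence. Read-out: % activation, ACh-normalized. Benchmarks: ACh EC20 and EC100 wells. Repeats: singlicate, one well per test compound.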
CHRM4 agonist – human M4 muscarinic receptor agonists, primary screen, CHO-K1 cells, Fluo-8 calcium fluorescence; Muscarinic acetylcholine receptor M4 (Homo sapiens), P08173; CHO-K1 hM4/Gqi5; vehicle 0%, full acetylcholine response 100%; activation, % at 3 µM; 360,000 compounds, 0.14% hits; AID 624127, 2012;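 active = activation above the run mean over all test wells plus 3 SD, cut at about 32% in these data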;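 also: peak over basal fluorescence ratio per well then scaled between controls; 0% = DMSO wells and 100% = acetylcholine at EC100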
An asterisk follows results filed as active; ! = repeats disagree.

Results for COc1ccc(NC(=O)CCNC(=O)C2CCN(S(=O)(=O)c3ccc(OC)cc3)CC2)cc1 ?
CHRM4 antagonist: 4; M5 antag: 13; M5 ag: -3; CHRM4 PAM: -6; M5 PAM: -4; CHRM4 agonist: 0

What do the screens show for `O=C1C=C(N2CCOCC2)c2ccccc2C1=O`?
CHRM4 antagonist: -6; M5 antag: 5; M5 ag: 2; CHRM4 PAM: 6; M5 PAM: 4; CHRM4 agonist: 2

How did CC1(c2ccc(OC(F)F)cc2)NC(=O)N(CC(=O)Nc2ccc(S(N)(=O)=O)cc2)C1=O (stereo not drawn) do in these assays?
CHRM4 antagonist: 4; M5 antag: 1; M5 ag: -1; CHRM4 PAM: -9; M5 PAM: -7; CHRM4 agonist: 0

What do the screens show for `CC1Cc2ccccc2N1C(=O)COC(=O)c1ccc(Cl)c(S(=O)(=O)N2CCOCC2)c1` (stereo not drawn)?
CHRM4 antagonist: -13; M5 antag: -4; M5 ag: 1; CHRM4 PAM: 5; M5 PAM: -9; CHRM4 agonist: 14

What do the screens show for `CCCN1C(=O)/C(=C/c2c(N3CCNC(=O)C3CC(=O)OCC)nc3c(C)cccn3c2=O)SC1=S` (stereo not drawn)?
CHRM4 antagonist: 13; M5 antag: 22; M5 ag: 25*; CHRM4 PAM: -10; M5 PAM: -24; CHRM4 agonist: 12

Results for Nc1cc(N)cc(-c2nc3ccccc3[nH]2)c1 ?
CHRM4 antagonist: 26*; M5 antag: -5; M5 ag: 0; CHRM4 PAM: 9; M5 PAM: 5; CHRM4 agonist: 0

How did Nc1nc(N)c(N=O)c(Nc2ccc(Cl)c(Cl)c2)n1 do in these assays?
CHRM4 antagonist: -12; M5 antag: 2; M5 ag: 52*; CHRM4 PAM: 21; M5 PAM: -1; CHRM4 agonist: 19

How did O=C(NCc1ccccc1)C(CCc1ccccc1)n1c(=O)c(-c2cc3ccccc3[nH]2)nc2ccccc21 (stereo not drawn) do in these assays?
CHRM4 antagonist: -4; M5 antag: 5; M5 ag: 3; CHRM4 PAM: 4; M5 PAM: 2; CHRM4 agonist: 2

Results for O=C1CCCN1CCCNc1nc(NCc2cccs2)nc2ccsc12 ?
CHRM4 antagonist: 53*; M5 antag: 22; M5 ag: 41*; CHRM4 PAM: -15; M5 PAM: -19; CHRM4 agonist: 96*

How did O=C(Nc1ccc(C(F)(F)F)cc1[N+](=O)[O-])O[C@H]1[C@H](Cc2ccccc2)NS(=O)(=O)[C@H]2C[C@@H]3C=C[C@]12O3 do in these assays?
CHRM4 antagonist: 1; M5 antag: 2; M5 ag: 1; CHRM4 PAM: 5; M5 PAM: -5; CHRM4 agonist: 8

What do the screens show for `COc1ccc(CNC(=O)c2sc(=O)n(Cc3ccc(-c4ccccc4)cc3)c2C)cc1OC`?
CHRM4 antagonist: -1; M5 antag: 30*; M5 ag: 8; CHRM4 PAM: -4; M5 PAM: -24; CHRM4 agonist: 21

What do the screens show for `CC(=O)CCc1ccc(OCCCCN2CCC(Cc3ccccc3)CC2)cc1`?
CHRM4 antagonist: 75*; M5 antag: 25; M5 ag: -15; CHRM4 PAM: -27; M5 PAM: -30; CHRM4 agonist: 4

What do the screens show for `FC(F)(F)c1ccccc1Cc1c(-c2cccc(Br)c2)nc2ccc(Br)cn12`?
CHRM4 antagonist: -3; M5 antag: -4; M5 ag: 1; CHRM4 PAM: -1; M5 PAM: 3; CHRM4 agonist: 0

How did Cc1sc2nc(C3CC3)nc(N3CCN(C(=O)c4ccc(Cl)cc4)CC3)c2c1C do in these assays?
CHRM4 antagonist: -24; M5 antag: 10; M5 ag: -4; CHRM4 PAM: 37*; M5 PAM: -7; CHRM4 agonist: 0

How did O=C(NCCc1ccco1)C(=O)NCC1CCCN1S(=O)(=O)c1ccccc1 (stereo not drawn) do in these assays?
CHRM4 antagonist: 8; M5 antag: -4; M5 ag: 3; CHRM4 PAM: -13; M5 PAM: -9; CHRM4 agonist: 14

What do the screens show for `COc1cccc(C(=O)Oc2cc3c4c(c2)C(C)=CC(C)(C)N4C(=O)C3=O)c1`?
CHRM4 antagonist: 24; M5 antag: 46*; M5 ag: 57*; CHRM4 PAM: -8; M5 PAM: 0; CHRM4 agonist: 7

How did CCOc1cc(/C=C2\SC(=O)N(CC(=O)Nc3ccccc3F)C2=O)cc([N+](=O)[O-])c1O do in these assays?
CHRM4 antagonist: -2; M5 antag: -1; M5 ag: 0; CHRM4 PAM: 11; M5 PAM: 23*; CHRM4 agonist: -1

What do the screens show for `O=C(COc1ccc(Br)cc1)NCCNC(=O)c1ccccn1`?
CHRM4 antagonist: 4; M5 antag: 9; M5 ag: 5; CHRM4 PAM: -1; M5 PAM: -4; CHRM4 agonist: 1

Results for CCOC(=O)c1ccc(N2CCN(c3ccc(F)cc3)CC2)c(NC(=O)Nc2cccc(OC)c2)c1 ?
CHRM4 antagonist: -3; M5 antag: -2; M5 ag: -1; CHRM4 PAM: 3; M5 PAM: -3; CHRM4 agonist: 3

How did COc1ccc(CCNC(=O)Nc2nc(C(N)COCc3ccccc3)cs2)cc1OC (stereo not drawn) do in these assays?
CHRM4 antagonist: 0; M5 antag: 3; M5 ag: -1; CHRM4 PAM: -5; M5 PAM: 1; CHRM4 agonist: 2

Results for CN(C)CCNC(=O)Cn1ccc2cc(S(=O)(=O)N3CCCCC3)ccc21 ?
CHRM4 antagonist: 5; M5 antag: 12; M5 ag: -6; CHRM4 PAM: 1; M5 PAM: -2; CHRM4 agonist: 0

Results for CCOC(=O)N1CCN(c2ncnc3c2[nH]c2ccc(F)cc23)CC1 ?
CHRM4 antagonist: 9; M5 antag: 1; M5 ag: -1; CHRM4 PAM: -10; M5 PAM: -37; CHRM4 agonist: 12

What do the screens show for `COCCNc1nc(NCCOc2ccccc2)c2sc(-c3ccccc3)cc2n1`?
CHRM4 antagonist: 0; M5 antag: 8; M5 ag: -2; CHRM4 PAM: -6; M5 PAM: -9; CHRM4 agonist: 3

How did Cc1ccccc1N(Cc1nnc2n1CCCCC2)C(=O)Nc1ccccc1 do in these assays?
CHRM4 antagonist: -14; M5 antag: -8; M5 ag: -2; CHRM4 PAM: 27*; M5 PAM: 3; CHRM4 agonist: 0
